From paper PMC10238246 (Medicinal Chemistry Research, 2023)

Assays:
[1] = test system: mouse formalin model; assay: mouse formalin model of acute and persistent pain; type: in vivo; details: 200 mg/kg i.p., positive control
Outline: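 Mouse formalin model: test compounds given s.c. (10, 30, 60 mg/kg) or i.p. (30 mg/kg) to maximise exposure. The positive control was a reference analgesic at 200 mg/kg i.p. Formalin-induced flinches were counted over 65 min. Plasma and brain levels were sampled at study end (~90 min post-dose), and free plasma level was estimated from plasma protein binding.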

[2] = test system: mouse rotarod assay; assay: mouse rotarod assay; type: in vivo; details: dose of 200 mg/kg

## NCC1(CC(=O)O)CCCCC1 [Gabapentin]
[1]
  efficacy in the formalin model (number of flinches): Efficacy was seen
[2]
  behavioral side effects: behavioral side effects (i.e., sedation)
